Source: PubChem BioAssay (several laboratories)
ARFGAP1 inhibitor: rat ARFGAP1 inhibition; Q62848; Arfgap1-stimulated ARF1 GTP hydrolysis, GDP FP detection; inhibition, % at 16.5 µM; 360,000 tested, 0.26% active; AID 651572;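 active means inhibition above a per-plate limit, mean inhibition of low control wells plus 3 SD, cut at about 25% in these data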;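 further: 0% = DMSO wells with enzyme and 100% = wells lacking Arfgap1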
Target sequence (Q62848 1-136 limits assumed): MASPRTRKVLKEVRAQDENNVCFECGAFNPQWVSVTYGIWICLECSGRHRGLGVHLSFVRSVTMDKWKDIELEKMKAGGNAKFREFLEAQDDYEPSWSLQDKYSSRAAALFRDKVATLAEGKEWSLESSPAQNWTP
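System: truncated rat Arfgap1 GAP domain / Medium: HEPES-based buffer, pH 7.5 / Also added: N-terminally truncated human ARF1-GTP substrate / Incubation: enzyme reaction 120 min at 25 °C after 20 min preincubation / Measured by: FP of antibody-bound GDP Alexa 633 tracer, ex 620/em 688 nm / Replicates: singlicate, each compound tested once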
A3A deaminase: blocks human APOBEC3A ssDNA deamination. recombinant A3A, FAM/TAMRA ssDNA deamination fluorescence. inhibition, % at 20 µM. AID 493011. 330,000 tested, 0.41% active;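 active means at least 40% inhibition at 20 µM here, with at most 30% in a related deaminase screen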;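 further: plate controls were A3A with DMSO for no effect and wells lacking A3A enzyme for full effect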
Target sequence (P31941 whole entry, looked up): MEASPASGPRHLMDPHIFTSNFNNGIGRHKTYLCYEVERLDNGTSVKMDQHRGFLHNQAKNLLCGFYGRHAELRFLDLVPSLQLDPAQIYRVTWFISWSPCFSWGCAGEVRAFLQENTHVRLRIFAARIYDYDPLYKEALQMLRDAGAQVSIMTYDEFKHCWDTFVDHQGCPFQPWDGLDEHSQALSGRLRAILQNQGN
ASAP1 GAP inh: ASAP1 ArfGAP inhibition | Q9ULH1 | ASAP1-stimulated ARF1 GTP hydrolysis, GDP FP detection | inhibition, % at 16.5 µM | 360,000 tested, 0.19% active | AID 624377; in the data active means inhibition above about 25%;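 further: 0% = vehicle with enzyme and substrate and 100% = no enzyme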
Target sequence (Q9ULH1 325-724 limits assumed): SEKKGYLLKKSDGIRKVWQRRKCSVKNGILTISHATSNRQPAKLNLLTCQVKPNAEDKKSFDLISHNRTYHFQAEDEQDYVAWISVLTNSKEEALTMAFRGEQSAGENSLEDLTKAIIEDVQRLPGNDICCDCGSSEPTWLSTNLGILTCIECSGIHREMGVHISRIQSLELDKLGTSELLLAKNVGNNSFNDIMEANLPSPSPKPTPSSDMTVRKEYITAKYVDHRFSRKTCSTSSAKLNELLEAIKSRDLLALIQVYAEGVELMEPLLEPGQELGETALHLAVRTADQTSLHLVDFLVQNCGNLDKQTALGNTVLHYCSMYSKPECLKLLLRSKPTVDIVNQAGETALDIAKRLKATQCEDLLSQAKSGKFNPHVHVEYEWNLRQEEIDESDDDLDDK
APOBEC3G inh: inhibitors of human APOBEC3G DNA deaminase; Q9HC16; recombinant A3G, ssDNA deamination FAM/TAMRA fluorescence; inhibition, % at 20 µM; 330,000 tested, 0.28% active; AID 493012;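 active means inhibition of at least 40% at 20 µM, with no more than 30% in the related APOBEC3A deaminase screen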;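 further: plate controls were DMSO wells with A3G for no effect and wells lacking A3G enzyme for full effect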
C2C12 statin: suppression of simvastatin myotoxicity | rescue of ATP level, % at 7.49 µM | C2C12 myotubes + simvastatin, ATP luminescence, 48 h; scaled: DMSO 0, geranylgeraniol control 100 | 330,000 tested, 0.78% active;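 active means mean ATP rescue above about 67%, or every replicate alone reaching that limit, limit read from the data, passing the limit was not always enough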;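 further: myotubes were challenged with 10 µM simvastatin during compound exposure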
Mot1-301 SUMO: inhibitors of SUMOylation pathway: yeast Mot1-301 growth rescue; S. cerevisiae Mot1-301 growth rescue, ATP luminescence, 38.5C; percent above DMSO median, 100 means doubled; growth rescue, % at 18.8 µM; 320,000 tested, 1% active; AID 2716;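 active means every valid replicate shows activation above 250% relative to neutral control wells; inactive means the rest, any valid replicate at or below 250%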;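 further: OY570 slx delta 5 strain wells were the positive control but not used for scaling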
Yeast Mot1 SUMO: SUMO pathway inhibitors in yeast Mot1-301 growth; 2,300 tested, under 10 active; shares compounds with Mot1-301 SUMO; AID 493004; growth activity, percent, % at 42 µM; S. cerevisiae Mot1-301 galactose growth, ATP luminescence, 24 h; -100 = growth of slx-deleted rescue strain;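 active means Signal drops as the depositor expects, and the fitted half-maximal dose is no more than ten times the top valid tested dose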;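 further: more negative values mean stronger growth rescue toward the control strain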
A3A conf: confirmation of human APOBEC3A DNA deaminase inhibitors | 1,400 tested, 63% active | recombinant A3A, ssDNA deaminase UDG fluorescence assay | AID 493151 | shares compounds with A3A deaminase | inhibition, % at 20 µM;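 active means inhibition reaching a set limit, 80% of the first screen's cutoff, at 20 µM in any replicate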;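 further: plate controls were DMSO wells with A3A for no effect and wells lacking A3A enzyme for full effect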
UDG A3A counter: counter-screen for APOBEC3A inhibitors: UDG | AID 504714 | inhibition, % at 20 µM | UDG counterscreen, FAM/TAMRA uracil oligo fluorescence | 1,000 tested, under 10 active | shares compounds with A3A deaminase; call rule not given here
A3G conf: APOBEC3G (human) deaminase inhibition, confirmed; shares compounds with APOBEC3G inh; recombinant A3G ssDNA deaminase, UDG/FAM-TAMRA fluorescence; inhibition, % at 20 µM; 890 tested, 72% active; AID 493152;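 active means inhibition reaching a set limit in any replicate at 20 µM, the limit being 80% of the first screen's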
UDG ctr A3G: E. coli UDG inhibition in APOBEC3G counter-screen; shares compounds with APOBEC3G inh; UDG counterscreen, FAM/TAMRA oligo fluorescence; inhibition, % at 20 µM; 710 tested, under 10 active; AID 504715;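 active means compounds giving 40% or more inhibition at 20 µM in any one of the three replicates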;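 further: plate controls were DMSO wells with UDG and oligo for no effect and DMSO wells lacking both for full effect; inhibitors lower the FAM signal released by uracil excision and alkaline cleavage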
* hit, by the source's call; . = no result shown; + = active, no number. Compounds with a hit are over-represented: about 2.1% of the library has one in this group of screens.

SMILES | ARFGAP1 inhibitor | A3A deaminase | ASAP1 GAP inh | APOBEC3G inh | C2C12 statin | Mot1-301 SUMO | Yeast Mot1 SUMO | others
C[C@@H]1CN([C@@H](C)CO)C(=O)Cc2cc(NC(=O)Nc3cccc4ccccc34)ccc2O[C@@H]1CN(C)Cc1ccccc1 | . | . | . | . | 0 | . | .
O=C(COC(=O)CNC(=O)c1ccc(Cl)cc1Cl)NC(=O)NC1CCCCC1 | -8 | -3 | 8 | -9 | 0 | -19 | .
CO[C@H]1CN(C)C(=O)c2cc(NC(C)=O)ccc2OC[C@@H](C)N(Cc2ccccc2F)C[C@H]1C | . | . | . | . | -4 | . | .
O=C(COc1cccc([N+](=O)[O-])c1)N/N=C/c1ccco1 | -3 | 14 | 8 | -2 | . | . | .
CCOc1ccc(S(=O)(=O)N2CCN(C(=O)CN3C(=O)NC4(CCCC4)C3=O)CC2)cc1 | -4 | 41* | 10 | -2 | . | 666* | -1 | A3A conf=36*;UDG A3A counter=-2
C=CCn1c(NCCc2ccccc2)nc2c1c(=O)n(C)c(=O)n2C | 18 | -1 | 8 | -1 | -1 | -12 | .
Cc1ccc(N2C(=O)c3cccc4c(N5CCN(C)CC5)ccc(c34)C2=O)c2cccnc12 | . | -10 | . | -24 | . | 702* | -1
Cc1nn(C)c(Cl)c1CN1CCN(CCC(C)C)C(CCO)C1 (centres undefined) | -5 | -5 | -2 | -4 | 9 | + | 0
Cc1ccc(N=c2ssnc2Cl)cc1 | -8 | 5 | 5 | 73* | 19 | 471* | -1 | A3G conf=75*;UDG ctr A3G=-3
CC(=O)Nc1ccc2c(c1)OCCO2 | 6 | -1 | -11 | -3 | . | 5 | .
CN1c2ccc(Br)cc2[C@H]2[C@H](CCN2C(=O)c2cccc(F)c2)[C@@H]1CO | . | . | . | . | 9 | . | .
CCCNC(=O)Cn1sc2nc(C)cc(C)c2c1=O | 6 | -11 | 2 | 60* | . | 423* | 0 | A3G conf=77*;UDG ctr A3G=0
Cc1cccc(/C=N/n2c(-c3ccccc3)n[nH]c2=S)c1O | 15 | -5 | -3 | 28 | -4 | -9 | .
CC(=O)c1c(Nc2cccc(F)c2)oc(C)cc1=O | -6 | -10 | -6 | -4 | . | 952* | 0
C[C@@H]1CN([C@H](C)CO)C(=O)c2cccc(NS(C)(=O)=O)c2O[C@@H]1CN(C)CC1CC1 | . | . | . | . | -27 | . | .
O=C(Nc1ccccn1)c1ccc2c(c1)OCO2 | -9 | 0 | 4 | -9 | . | -28 | .
COc1cccc(Nc2nc(C)nc3c2oc2ccccc23)c1 | -8 | 1 | -9 | -6 | 2 | 451* | -1
O=C(Nc1ccc(Cl)cc1Cl)c1cccc(N2C(=O)C=CC2=O)c1 | -7 | 8 | -7 | 53* | . | 550* | -3 | A3G conf=59*;UDG ctr A3G=-3
C[C@H](CO)N1C[C@H](C)[C@@H](CN(C)C(=O)c2ccccc2)Oc2ncc(C#CC3CC3)cc2C1=O | . | . | . | . | 3 | . | .
COC(=O)COc1ccccc1/C=C1/NC(=O)NC1=O | -5 | -2 | 12 | -4 | . | -4 | .
COc1ccc(NC(=O)Nc2ccc3c(c2)C(=O)N([C@H](C)CO)C[C@@H](C)[C@@H](CN(C)C(=O)C2CCCCC2)OCCCC[C@H](C)O3)cc1 | -10 | . | 1 | . | 8 | . | .
CCN(CC)CCCN(Cc1cc2cc(OC)ccc2[nH]c1=O)C(=O)Nc1ccc(F)cc1 | 3 | 4 | 5 | -2 | . | 463* | 0
COc1cc([C@@H]2CC=C(C(=O)O)[C@H](c3ccccc3F)N2S(=O)(=O)c2ccc(C)cc2)cc(OC)c1OC | 1 | -1 | -2 | -8 | -9 | 662* | -1
CCOc1ccc(CCNC(=O)COC(=O)COc2ccc(C(C)=O)cc2)cc1OCC | -6 | 1 | -21 | -6 | 7 | + | -1
CCN(C(=O)Cn1c(=O)oc2ccccc21)c1cccc(C)c1 | -10 | 100* | -12 | 5 | -1 | 628* | 0 | A3A conf=3
SMILES | ARFGAP1 inhibitor | A3A deaminase | ASAP1 GAP inh | APOBEC3G inh | C2C12 statin | Mot1-301 SUMO | Yeast Mot1 SUMO | others
CCN1CCN(c2ccc(S(=O)(=O)N3CCCCC3)cc2NC(=O)COc2ccccc2)CC1 | -13 | 13 | -11 | -9 | -5 | 1 | .
O=C(CSc1ncccc1C(=O)O)NC1CCCCC1 | -7 | -6 | 5 | -6 | 34 | 420* | 1
COc1cccc(-c2ccc3c(c2)[C@H]2[C@H](CCN2S(=O)(=O)c2ccccc2OC)[C@@H](CO)N3C)c1 | . | . | . | . | -1 | . | .
Cc1onc(-c2ccc3c(c2)OCO3)c1-c1ccc2[nH]ccc2c1 | 0 | 2 | 11 | 5 | -14 | 14 | .
Cc1nnc(N=c2ssnc2Cl)o1 | -4 | 3 | -11 | 74* | 45 | 606* | -1 | A3G conf=89*;UDG ctr A3G=-3
C[C@@H]1CN([C@H](C)CO)C(=O)Cc2cc(NC(=O)CCN3CCOCC3)ccc2O[C@H]1CN(C)C(=O)NC1CCCCC1 | . | . | . | . | -14 | . | .
S=c1[nH]nc(-c2cc(-c3ccccc3)n[nH]2)n1/N=C/c1ccc(Cl)c(Cl)c1 | -3 | -2 | -6 | 13 | . | 27 | .
S=C(NCCc1c[nH]c2ccccc12)NC1CC1 | 3 | 0 | 12 | 1 | -4 | 401* | 0
CC1c2cc3c(cc2CCN1CC(=O)Nc1ccccc1)OCCCO3 (centres undefined) | 7 | -1 | 0 | -8 | 3 | 653* | 0
COc1ccc(CN(C)C(=O)c2sccc2-c2ccccc2)c(OC)c1 | 7 | 0 | -6 | -3 | . | 485* | 0
O=C(Cc1ccccc1)N1C[C@H]2[C@@H](c3ccccc31)[C@@H](CO)N2C(=O)C1CC1 | . | . | . | . | 1 | . | .
O=C(COC(=O)/C=C/c1ccco1)Nc1ncc(C(F)(F)F)cc1Cl | -9 | 51* | 4 | 16 | -2 | 588* | 0 | A3A conf=50*;UDG A3A counter=3
